Assays:
DU-145 = assay: Cytotoxicity against human DU145 cells assessed as cell growth at 10^-5 M after 48 hrs by SRB assay; type: functional; settings: DU-145, 48 h, read-out: Activity
Summary of the method: (§1)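 NCI 60-cell-line primary one-dose screen across nine tumour subpanels. Compound added at a single concentration of 10^-5 M and cultures incubated 48 h. Endpoint was sulforhodamine B protein staining read spectrophotometrically, with growth expressed as percent of untreated control cells.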

MCF7 = assay: Cytotoxicity against human MCF7 cells assessed as cell growth at 10^-5 M after 48 hrs by SRB assay; type: functional; settings: MCF7, 48 h, read-out: Activity; summary of the method: as §1
UO-31 = assay: Cytotoxicity against human UO31 cells assessed as cell growth at 10^-5 M after 48 hrs by SRB assay; type: functional; settings: UO-31, 48 h, read-out: Activity
Summary of the method: (§2)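 NCI-60 one-dose screen across nine tumour subpanels. Each agent added once at 10^-5 M, cultures incubated 48 h. Endpoint is sulforhodamine B protein staining read spectrophotometrically. Output is percent growth of treated cells relative to untreated controls.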

RXF 393 = assay: Cytotoxicity against human RXF393 cells assessed as cell growth at 10^-5 M after 48 hrs by SRB assay; type: functional; settings: RXF 393, 48 h, read-out: Activity; summary of the method: as §1
CAKI-1 = assay: Cytotoxicity against human CAKI-1 cells assessed as cell growth at 10^-5 M after 48 hrs by SRB assay; type: functional; settings: CAKI-1, 48 h, read-out: Activity; summary of the method: as §1
NCI/ADR-RES = assay: Cytotoxicity against human NCI/ADR-RES cells assessed as cell growth at 10^-5 M after 48 hrs by SRB assay; type: functional; settings: read-out: Activity; summary of the method: as §1
SK-OV-3 = assay: Cytotoxicity against human SKOV3 cells assessed as cell growth at 10^-5 M after 48 hrs by SRB assay; type: functional; settings: SK-OV-3, 48 h, read-out: Activity; summary of the method: as §2
OVCAR-8 = assay: Cytotoxicity against human OVCAR8 cells assessed as cell growth at 10^-5 M after 48 hrs by SRB assay; type: functional; settings: OVCAR-8, 48 h, read-out: Activity; summary of the method: as §1
OVCAR-5 = assay: Cytotoxicity against human OVCAR5 cells assessed as cell growth at 10^-5 M after 48 hrs by SRB assay; type: functional; settings: OVCAR-5, 48 h, read-out: Activity; summary of the method: as §1
OVCAR-3 = assay: Cytotoxicity against human OVCAR3 cells assessed as cell growth at 10^-5 M after 48 hrs by SRB assay; type: functional; settings: OVCAR-3, 48 h, read-out: Activity; summary of the method: as §1
UACC-257 = assay: Cytotoxicity against human UACC257 cells assessed as cell growth at 10^-5 M after 48 hrs by SRB assay; type: functional; settings: UACC-257, 48 h, read-out: Activity; summary of the method: as §2
SK-MEL-5 = assay: Cytotoxicity against human SK-MEL-5 cells assessed as cell growth at 10^-5 M after 48 hrs by SRB assay; type: functional; settings: SK-MEL-5, 48 h, read-out: Activity; summary of the method: as §2
SK-MEL-2 = assay: Cytotoxicity against human SK-MEL-2 cells assessed as cell growth at 10^-5 M after 48 hrs by SRB assay; type: functional; settings: SK-MEL-2, 48 h, read-out: Activity; summary of the method: as §1
LOX IMVI = assay: Cytotoxicity against human LOXIMVI cells assessed as cell growth at 10^-5 M after 48 hrs by SRB assay; type: functional; settings: read-out: Activity; summary of the method: as §1
U-251 = assay: Cytotoxicity against human U251 cells assessed as cell growth at 10^-5 M after 48 hrs by SRB assay; type: functional; settings: U-251, 48 h, read-out: Activity; summary of the method: as §2
SNB-19 = assay: Cytotoxicity against human SNB19 cells assessed as cell growth at 10^-5 M after 48 hrs by SRB assay; type: functional; settings: SNB-19, 48 h, read-out: Activity; summary of the method: as §2
SF-539 = assay: Cytotoxicity against human SF539 cells assessed as cell growth at 10^-5 M after 48 hrs by SRB assay; type: functional; settings: SF-539, 48 h, read-out: Activity; summary of the method: as §1
SF-268 = assay: Cytotoxicity against human SF268 cells assessed as cell growth at 10^-5 M after 48 hrs by SRB assay; type: functional; settings: SF-268, 48 h, read-out: Activity; summary of the method: as §1
SF-295 = assay: Cytotoxicity against human SF295 cells assessed as cell growth at 10^-5 M after 48 hrs by SRB assay; type: functional; settings: SF-295, 48 h, read-out: Activity; summary of the method: as §1
SW-620 = assay: Cytotoxicity against human SW620 cells assessed as cell growth at 10^-5 M after 48 hrs by SRB assay; type: functional; settings: SW-620, 48 h, read-out: Activity; summary of the method: as §2
COLO 205 = assay: Cytotoxicity against human COLO205 cells assessed as cell growth at 10^-5 M after 48 hrs by SRB assay; type: functional; settings: COLO 205, 48 h, read-out: Activity; summary of the method: as §1
NCI-H522 = assay: Cytotoxicity against human NCI-H522 cells assessed as cell growth at 10^-5 M after 48 hrs by SRB assay; type: functional; settings: NCI-H522, 48 h, read-out: Activity; summary of the method: as §1
NCI-H226 = assay: Cytotoxicity against human NCI-H226 cells assessed as cell growth at 10^-5 M after 48 hrs by SRB assay; type: functional; settings: NCI-H226, 48 h, read-out: Activity; summary of the method: as §1
SR = assay: Cytotoxicity against human SR cells assessed as cell growth at 10^-5 M after 48 hrs by SRB assay; type: functional; settings: read-out: Activity; summary of the method: as §2
A549 = assay: Cytotoxicity against human A549 cells assessed as cell growth at 10^-5 M after 48 hrs by SRB assay; type: functional; settings: A549, 48 h, read-out: Activity; summary of the method: as §1
RPMI-8226 = assay: Cytotoxicity against human RPMI8226 cells assessed as cell growth at 10^-5 M after 48 hrs by SRB assay; type: functional; settings: RPMI-8226, 48 h, read-out: Activity; summary of the method: as §1
Rattus norvegicus [1] = assay: Gastrointestinal toxicity in albino rat assessed as ulcer index at 0.28 mmol/kg, po (reference value: 0.60 +/- 0.05); type: organism-based; settings: in vivo
Rattus norvegicus [2] = assay: Antiinflammatory activity in albino rat assessed as inhibition of carrageenan-induced paw edema at 0.28 mmol/kg, po after 5 hrs relative to control; type: functional
Summary of the method: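 Adult male albino rats (120–140 g), four per group, fasted 24 h with water allowed. Test agent suspended in 0.5% w/v aqueous CMC and given orally at 0.28 mmol/kg; controls received CMC alone. After 30 min, 0.1 mL fresh 1% carrageenan in saline was injected subplantar into the right hind paw and saline into the left. Paw thickness was measured by Vernier caliper; % inhibition = [(VR−VL)control − (VR−VL)treated]/(VR−VL)control ×100. Mean ± SEM, one-way ANOVA.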

[3] = Induction of nitric oxide release in phosphate buffer at pH 7.4 at 0.1 mM after 5 hrs by Griess method in presence of 0.5 mM of N-acetylcysteine; type: physicochemical; settings: pH 7.4, 5 h, 100 µM
Summary of the method: (§3)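 Compound in DMF diluted to final 10^-4 M in 1:1 50 mM phosphate buffer pH 7.4/MeOH with 5×10^-4 M N-acetylcysteine, 37 °C. Aliquot mixed with Griess reagent, 10 min at room temperature, A546 read. Nitrite quantified against sodium nitrite standards (10–80 nmol/mL); NO expressed as mol/mol. n = 4 reaction mixtures per compound.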

[4] = Induction of nitric oxide release in phosphate buffer at pH 7.4 at 0.1 mM after 4 hrs by Griess method in presence of 0.5 mM of N-acetylcysteine; type: physicochemical; settings: pH 7.4, 4 h, 100 µM; summary of the method: as §3

Molecule `CCn1c(SC/C(=N/O)c2ccccc2)nnc1-c1ccccc1` has a growth at 10 µM (DU-145) of 107%, a growth at 10 µM (MCF7) of 112% and a growth at 10 µM (UO-31) of 91.5%. It also gave a growth at 10 µM (RXF 393) of 117%, a growth at 10 µM (CAKI-1) of 89% and a growth at 10 µM (NCI/ADR-RES) of 103%. It also gave a growth at 10 µM (SK-OV-3) of 89.7%, a growth at 10 µM (OVCAR-8) of 111% and a growth at 10 µM (OVCAR-5) of 96.8%. For the same molecule, the growth at 10 µM (OVCAR-3) was 121%, the growth at 10 µM (UACC-257) was 104% and the growth at 10 µM (SK-MEL-5) was 100%. The growth at 10 µM (SK-MEL-2) was 108%, the growth at 10 µM (LOX IMVI) was 104% and the growth at 10 µM (U-251) was 102%. The growth at 10 µM (SNB-19) was 99%, the growth at 10 µM (SF-539) was 93.7% and the growth at 10 µM (SF-268) was 108%. The growth at 10 µM (SF-295) was 109%, the growth at 10 µM (SW-620) was 98.7% and the growth at 10 µM (COLO 205) was 115%. It also gave a growth at 10 µM (NCI-H522) of 112%, a growth at 10 µM (NCI-H226) of 108% and a growth at 10 µM (SR) of 94.8%. The growth at 10 µM (A549) was 101%, the growth at 10 µM (RPMI-8226) was 89.7% and the UI (Rattus norvegicus [1]) was 1.78. For the same molecule, the inhibition in vivo at 280 µmol/kg (Rattus norvegicus [2]) was 71%, the Activity [3] was 0.14 mol/mol and the Activity [4] was 0.13 mol/mol.

Reference: ChEMBL document CHEMBL2390929, “New nitric oxide donating 1,2,4-triazole/oxime hybrids: synthesis, investigation of anti-inflammatory, ulceroginic liability and antiproliferative activities” (Bioorg Med Chem, 2013)
